# Measured values pooled from the literature.
Compound,system,conditions,endpoint,result
Cn1cc(Nc2nc(N)nc(-c3cccc(-n4ccc5cc(C6CC6)cc(F)c5c4=O)c3CO)n2)cn1,"human, plasma","oral, 300 mg, single dose, fasted",Vd/F,422 L
NC(=S)NN=Cc1ncccc1N,"human, plasma","oral, 100 mg",Vd/F,205 L
Cl.[2H]C([2H])([2H])CC(=O)c1cnc(NC(=O)C2CC2)cc1Nc1cccc(-c2ncn(C([2H])([2H])[2H])n2)c1OC,"human, plasma","oral, 20 mg, multiple doses, once daily, fasted",Vd/F,240 L
Cc1ccc(C(=O)Nc2ccc(CN3CCN(C)CC3)c(C(F)(F)F)c2)cc1C#Cc1cnc2[nH]ncc2c1,"human, plasma","oral, 40 mg, single dose, healthy volunteers",Vd/F,5370 L
CCN1CCN(Cc2ccc(NC(=O)c3ccc(C)c(NC(=O)c4cncc(-c5cccs5)c4)c3)cc2C(F)(F)F)CC1,"mouse, plasma","intraperitoneal, 15 mg/kg, single dose",Cmax,582 ng/mL
CC[C@H](C)CCCCC(=O)N[C@@H](CCN)C(=O)N[C@H](C(=O)N[C@@H](CCN)C(=O)N[C@H]1CCNC(=O)[C@H]([C@@H](C)O)NC(=O)[C@H](CCN)NC(=O)[C@H](CCN)NC(=O)[C@H](CC(C)C)NC(=O)[C@@H](Cc2ccccc2)NC(=O)[C@H](CCN)NC1=O)[C@@H](C)O,"human, plasma","intravenous, 0.75 mg/kg, single dose, infusion",Vd,20.2 L
Nc1ncn([C@H]2C[C@H](O)[C@@H](CO)O2)c(=O)n1,"female C57BL/6 mouse, plasma","intravenous, 0.4 mg/kg",Cmax,319 ng/mL
C=CS(=O)(=O)c1ccc(Nc2nc(OCC3CCCCC3)c3nc[nH]c3n2)cc1,"male BALB/c mouse, plasma","intravenous, 20 mg/kg, single dose",Cmax,534 ng/mL
CNC(=O)n1ccc2cc(Oc3ccnc(NC(=O)c4ccc(C5CCN(CCO)CC5)cc4)c3)c(OCCOC)cc21,"human, plasma","oral, 35 mg, single dose, fed, healthy volunteers",Vd/F,14300 L
CC(=O)O[C@@]12CO[C@@H]1C[C@H](O)[C@@]1(C)C(=O)[C@H](O)C3=C(C)[C@@H](OC(=O)[C@H](O)[C@@H](NC(=O)OC(C)(C)C)c4ccccc4)C[C@@](O)([C@@H](OC(=O)c4ccccc4)[C@H]21)C3(C)C,"male Kunming mouse, liver","oral, 20 mg/kg",Cmax,18.9 ng/g
